Bioassay records from PubChem BioAssay.
CaV13 FRET inh = Primary screen for inhibitors of IQ motif and Ca2+-dependent inactivation inhibitor domain binding in CACNA1D, Förster resonance energy transfer in living cells, …; HEK cells, CFP/YFP FRET ICDI-IQ, plate reader, 10 min; percent FRET-ratio fall versus neutral wells; inhibition, % at 12.3 µM; hit rate 0.098% among 340,000; AID 743397;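 active = mean replicate inhibition of at least 30% and at least 1% of replicates passing that level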;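 also: 0% = median of the neutral control wells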
CendR NRP1 mod = alters CendR peptide binding to human NRP-1; O14786; FAM-RPARPAR peptide binding to NRP-1, fluorescence polarization; inhibition, % at 25 µM; hit rate 0.85% among 360,000;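 active = inhibition or corrected inhibition above about 18%, plus a signal ratio from 0.5 to 1.5, limit read from the data, passing the limit was not always enough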
ADAM17 inh = inhibitors of human ADAM17 | hit rate 0.83% among 370,000 | inhibition, % at 6.95 µM | recombinant ADAM17, EDANS/DABCYL FRET peptide cleavage | P78536;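 active = inhibition above the mean of compounds lying between control limits plus 3 SD, set per campaign, cut at about 8.5% in these data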;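 also: 0% = DMSO-only wells as the low control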
ADAM10 inh = inhibitors of human ADAM10. recombinant ADAM10, EDANS/DABCYL FRET peptide cleavage, 3 h. inhibition, % at 7 µM. hit rate 0.62% among 370,000. AID 720582;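 active = inhibition above a per-campaign cutoff equal to the mean of compounds falling between control-based bounds plus 3 SD, cut at about 20% in these data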;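 also: 0% = DMSO wells while the 100% control is not disclosed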
Target sequence (O14672 214-748 limits assumed): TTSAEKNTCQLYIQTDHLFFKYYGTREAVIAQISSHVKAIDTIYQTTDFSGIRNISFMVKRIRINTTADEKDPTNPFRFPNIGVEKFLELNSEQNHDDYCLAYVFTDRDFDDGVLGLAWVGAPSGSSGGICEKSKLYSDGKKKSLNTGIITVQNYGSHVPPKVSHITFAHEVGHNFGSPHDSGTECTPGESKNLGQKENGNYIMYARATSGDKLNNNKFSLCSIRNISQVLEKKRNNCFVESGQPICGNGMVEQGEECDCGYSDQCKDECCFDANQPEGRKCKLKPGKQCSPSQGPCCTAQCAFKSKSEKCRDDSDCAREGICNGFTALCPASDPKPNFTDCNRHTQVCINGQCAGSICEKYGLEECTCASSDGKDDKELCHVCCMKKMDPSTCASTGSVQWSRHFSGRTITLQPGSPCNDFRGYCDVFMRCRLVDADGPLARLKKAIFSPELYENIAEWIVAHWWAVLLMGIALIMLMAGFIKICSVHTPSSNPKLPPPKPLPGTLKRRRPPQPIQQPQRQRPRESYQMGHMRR
FAS TE block = blocks the thioesterase domain of human fatty acid synthase; recombinant FAS-TE, OMFH fluorogenic substrate, fluorescence endpoint; inhibition, % at 15 µM; hit rate 0.67% among 360,000; AID 602261;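 active = compounds whose normalised, plate-corrected inhibition of enzyme fluorescence in the single-dose primary screen is 50% or more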;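 also: 0% = DMSO with enzyme and 100% = substrate without enzyme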
Arrestin-AP2 inh = human beta-arrestin and AP2 interaction inhibition; FITC-arrestin peptide / GST-AP2 beads, flow cytometry; AP2 beta2 appendage carries R879A mutation; inhibition, % at 10 µM; hit rate 0.31% among 340,000; AID 504490;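 active = inhibition above a set limit, near 3 SD of compounds lacking own fluorescence, cut at about 54% in these data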;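 also: plate controls were DMSO wells for no effect and 5 µM unlabelled arrestin peptide for full effect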
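Assay system: GST-AP2 R879A bound to glutathione beads, E. coli-expressed; Medium: PBS with 0.05% Tween 20 and 0.1% BSA; Also added: fluorescein-tagged arrestin peptide at 50 nM final; Timing: 12 min plus 1 h, RT; Measured by: flow cytometry, FL1 (488/535 nm); Evaluation: percent drop in bead-associated FITC signal.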
ADAM10 confirm = human ADAM10 inhibition, confirmation; shares compounds with ADAM10 inh; ADAM10 QFRET peptide cleavage, EDANS fluorescence; inhibition, % at 6.95 µM; hit rate 1% among 2,100; AID 743208;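 active = inhibition above about 20% chosen separately for each screening run, limit read from the data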;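 also: 0% = DMSO wells and 100% = marimastat wells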
ADAM17 ctr = ADAM17 inhibition, counter-screen for ADAM10 exosite hits; inhibition, % at 6.95 µM; shares compounds with ADAM10 inh; ADAM17 QFRET peptide cleavage, EDANS fluorescence; hit rate 0.5% among 2,100;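 active = mean triplicate inhibition above the solvent-only control wells' mean plus 3 SD, cut at about 12% in these data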;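 also: 0% = DMSO wells and 100% = marimastat wells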
The depositor's hits bear a star; x = not tested or not shown. In the library only some 2.9% were active in any assay of this set; here they are far more common.

SMILES	CaV13 FRET inh	CendR NRP1 mod	ADAM17 inh	ADAM10 inh	FAS TE block	Arrestin-AP2 inh	ADAM10 confirm	ADAM17 ctr
CCOc1ccc(NC(=O)CC2C(=O)N(C)C(=S)N2CCCc2ccccc2)cc1 (centres undefined)	-5	-6	2	6	0	1	x	x
Cc1nn(CCC#N)c(NC(=O)c2ccc(Cl)cc2)c1P(=O)(Nc1ccc([N+](=O)[O-])cc1)N1CCOCC1 (centres undefined)	-3	3	-1	5	16	-7	x	x
O=[N+]([O-])c1cccc2c(S(=O)(=O)N3CCOCC3)cccc12	-18	0	-2	-2	3	-7	x	x
O/N=C(/c1ccc(F)cc1)C1CC1c1c(F)cccc1Cl (centres undefined)	-5	-8	4	26*	-1	13	3	1
Cc1cccc2c1N(C)C(=O)C2=O	7	-4	-4	-10	0	-12	x	x
O=C(C1CC1)N1N=C(c2cccc(Br)c2)CC1(O)C(F)(F)F (centres undefined)	-4	5	-4	81*	13	1	-1	0
OCC1(Cc2ccccc2F)CCCN(CCc2ccccc2)C1 (centres undefined)	-5	1	4	23*	-2	12	1	2
OC(c1cccc(F)c1)c1ncc(-c2ccc(Oc3ccccc3)cc2)[nH]1 (centres undefined)	-9	-5	7	23*	19	x	10	3
Cc1nn(-c2ccccc2)c(C)c1/C=N/NC(=O)c1cc(-c2cccc3ccccc23)n[nH]1	-5	-3	8	24*	37	3	6	2
CN(CC(=O)Nc1cc(Cl)cc(Cl)c1)Cc1cccs1	-4	6	1	22*	24	14	7	2
CCOc1ccc(NC(=S)Nc2cc(-c3ccccc3)[nH]n2)cc1	-8	-5	4	23*	12	-5	6	1
O=C(CSc1nnc(SCc2ccccc2)s1)NNC(=S)Nc1ccccc1	-7	3	8	24*	-4	-1	0	1
CCOc1ccc(OCCC(=O)OCC(=O)Nc2ccc(C)c(S(=O)(=O)N3CCCCC3)c2)cc1	-2	11	8	23*	19	-11	8	2
CCn1nc(C(=O)OC(C(=O)c2c[nH]c3ccccc23)c2ccccc2)c2ccccc2c1=O (centres undefined)	-8	1	7	24*	21	3	11	5
Cc1noc(C)c1NC(=O)Nc1cccc2c1O[C@H](CN(C)S(=O)(=O)c1ccccc1)[C@@H](C)CN([C@H](C)CO)C2=O	-4	0	-6	-16	5	-5	x	x
O=C1c2ccccc2S(=O)(=O)c2cc(C(=O)N3CCN(c4ccccc4)CC3)ccc21	-9	-2	0	-4	20	-3	x	x
Cc1ccc(CNC(=O)OC(C)(C)C)c(/C=C/S(=O)(=O)NC2CCCC2)c1	x	x	-3	0	x	x	x	x
Cc1cccc(NC(=O)c2nc[nH]c2C(=O)N[C@H](C)c2ccccc2)c1	4	-9	7	23*	23	28	6	2
O=C(NCc1ccccc1)C1=C[C@H](c2ccccc2)C[C@H](OCc2ccc(CO)cc2)O1	-6	-12	8	20*	8	42	1	1
COc1ccc(COc2cc(-c3cccc(OC)c3)nc3ccc(NC(=O)c4ccc(C)cc4)cc23)cc1	-10	8	-8	-21	36	-6	x	x
COc1ccccc1-n1cc(-c2ccc([N+](=O)[O-])cc2)[nH]c1=S	-19	0	8	27*	7	-4	3	1
COc1ccc(-c2oc3c(c2-c2cnc(OC)nc2)C(O)CC3)cc1 (centres undefined)	-10	-3	-92	-338	-5	x	x	x
OC(c1ccc(Cl)c(Cl)c1)c1ncc(-c2ccccc2C(F)(F)F)[nH]1 (centres undefined)	-4	3	10*	22*	29	x	2	1
